Assay results reported in ChEMBL document CHEMBL4689842, “EUbOPEN Chemogenomics Library wave 1” (2021).
Values joined by “and” are separate entries in the source; they are usually repeats but may differ in a detail not shown here. Equal values may be shown once.

Test system: HEK-293T
Assay: Multiplex assay against HEK293T;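 on Population Tubulin-Different-Phenotype (%): share of the cells with healthy nuclei that show this phenotype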
Format: toxicity, cell-based
Details: human
Outline: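 Cells were classed with CellPathfinder machine-learning gating, first as Hoechst high-intensity objects or normal cells, then (normal cells) as healthy, pyknosed or fragmented nuclei, and finally (pyknosed cells) as mitotic or apoptotic. Staining of live cells at seeding used Hoechst33342, BioTracker Green Microtubule Cytoskeleton Dye, MitoTracker Red and Annexin V Alexa Fluor 680, with imaging on a CQ1 microscope at 37°C and 5% CO2 after compound addition. Tubulin, mitochondrial-mass and membrane-permeability phenotypes are per cents of healthy-nucleus cells.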

[1] = 12 h, 10 µM, compound concentration 10 uM, replicate 1
[2] = 12 h, 10 µM, compound concentration 10 uM, replicate 2
[3] = 24 h, 10 µM, compound concentration 10 uM, replicate 1
[4] = 24 h, 10 µM, compound concentration 10 uM, replicate 2
[5] = 12 h, 1 µM, compound concentration 1 uM, replicate 1
[6] = 12 h, 1 µM, compound concentration 1 uM, replicate 2
[7] = 24 h, 1 µM, compound concentration 1 uM, replicate 1
[8] = 24 h, 1 µM, compound concentration 1 uM, replicate 2
[9] = 48 h, 1 µM, compound concentration 1 uM, replicate 1
[10] = 48 h, 1 µM, compound concentration 1 uM, replicate 2
[11] = 48 h, 10 µM, compound concentration 10 uM, replicate 1
[12] = 48 h, 10 µM, compound concentration 10 uM, replicate 2

## CCN(CC)S(=O)(=O)Nc1cccc(-c2ccc3c(NC(=O)C4CC4)n[nH]c3c2)c1
[1]
  Population Apoptotic (%): 14% and 17%
  Population Fragmented Nuclei (%): 23% and 22%
  Population Healthy Nuclei (%): 31% and 60%
  Population Hoechst High Intensity Objects (%): 17% and 14%
  Population Membrane Permeable-Phenotype (%): 7% and 4%
  Population Mitochondria Different-Phenotype (%): 5% and 3%
  Population Mitotic Cells (%): 85% and 82%
  Population Normal (%): 82% and 85%
  Population Pyknosed Nuclei (%): 45% and 17%
  Population Tubulin-Different-Phenotype (%): 6% and 1%
  Total Cell Count: 531 and 471
[2]
  Population Apoptotic (%): 13% and 5%
  Population Healthy Nuclei (%): 76% and 84%
  Population Hoechst High Intensity Objects (%): 4% and 2%
  Population Membrane Permeable-Phenotype (%): 1% and 0%
  Population Mitotic Cells (%): 86% and 94%
  Population Normal (%): 95% and 97%
  Population Tubulin-Different-Phenotype (%): 10% and 4%
  Total Cell Count: 940 and 1848
[3]
  Population Apoptotic (%): 19% and 16%
  Population Fragmented Nuclei (%): 22% and 21%
  Population Healthy Nuclei (%): 34% and 70%
  Population Hoechst High Intensity Objects (%): 14% and 9%
  Population Membrane Permeable-Phenotype (%): 7% and 8%
  Population Mitotic Cells (%): 80% and 83%
  Population Normal (%): 85% and 90%
  Total Cell Count: 487 and 501
[4]
  Population Apoptotic (%): 4% and 8%
  Population Healthy Nuclei (%): 67% and 71%
  Population Hoechst High Intensity Objects (%): 4% and 6%
  Population Membrane Permeable-Phenotype (%): 2% and 1%
  Population Mitochondria Different-Phenotype (%): 22%
  Population Mitotic Cells (%): 95% and 91%
  Population Normal (%): 95% and 93%

## CNc1cc(Oc2cc(C(=O)Nc3cc(N4CCN(C)CC4)cc(C(F)(F)F)c3)ccc2C)ncn1
[5]
  Population Apoptotic (%): 79%
  Population Fragmented Nuclei (%): 14%
  Population Healthy Nuclei (%): 13%
  Population Hoechst High Intensity Objects (%): 20%
  Population Membrane Permeable-Phenotype (%): 0%
  Population Mitochondria Different-Phenotype (%): 96%
  Population Mitotic Cells (%): 20%
  Population Normal (%): 79%
  Population Pyknosed Nuclei (%): 72%
  Population Tubulin-Different-Phenotype (%): 89%
  Total Cell Count: 263
[6]
  Population Apoptotic (%): 41%
  Population Fragmented Nuclei (%): 8%
  Population Healthy Nuclei (%): 21%
  Population Hoechst High Intensity Objects (%): 6%
  Population Membrane Permeable-Phenotype (%): 2%
  Population Mitochondria Different-Phenotype (%): 69%
  Population Mitotic Cells (%): 58%
  Population Normal (%): 93%
  Population Pyknosed Nuclei (%): 70%
  Population Tubulin-Different-Phenotype (%): 76%
  Total Cell Count: 213
[1]
  Population Apoptotic (%): 86%
  Population Fragmented Nuclei (%): 17%
  Population Healthy Nuclei (%): 3%
  Population Hoechst High Intensity Objects (%): 21%
  Population Membrane Permeable-Phenotype (%): 0%
  Population Mitochondria Different-Phenotype (%): 100%
  Population Mitotic Cells (%): 13%
  Population Normal (%): 78%
  Population Pyknosed Nuclei (%): 80%
  Population Tubulin-Different-Phenotype (%): 83%
  Total Cell Count: 256
[2]
  Population Apoptotic (%): 98%
  Population Fragmented Nuclei (%): 5%
  Population Healthy Nuclei (%): 4%
  Population Hoechst High Intensity Objects (%): 14%
  Population Mitotic Cells (%): 1%
  Population Normal (%): 85%
  Population Pyknosed Nuclei (%): 89%
  Population Tubulin-Different-Phenotype (%): 60%
  Total Cell Count: 127
[7]
  Population Apoptotic (%): 73%
  Population Fragmented Nuclei (%): 18%
  Population Healthy Nuclei (%): 12%
  Population Hoechst High Intensity Objects (%): 21%
  Population Membrane Permeable-Phenotype (%): 0%
  Population Mitochondria Different-Phenotype (%): 96%
  Population Mitotic Cells (%): 26%
  Population Normal (%): 78%
  Population Pyknosed Nuclei (%): 69%
  Population Tubulin-Different-Phenotype (%): 81%
  Total Cell Count: 269
[8]
  Population Apoptotic (%): 41%
  Population Fragmented Nuclei (%): 12%
  Population Healthy Nuclei (%): 36%
  Population Hoechst High Intensity Objects (%): 5%
  Population Membrane Permeable-Phenotype (%): 1%
  Population Mitochondria Different-Phenotype (%): 63%
  Population Mitotic Cells (%): 58%
  Population Normal (%): 94%
  Population Pyknosed Nuclei (%): 51%
  Population Tubulin-Different-Phenotype (%): 70%
  Total Cell Count: 284
[3]
  Population Apoptotic (%): 88%
  Population Fragmented Nuclei (%): 15%
  Population Healthy Nuclei (%): 0%
  Population Hoechst High Intensity Objects (%): 26%
  Population Membrane Permeable-Phenotype (%): 0%
  Population Mitochondria Different-Phenotype (%): 100%
  Population Mitotic Cells (%): 11%
  Population Normal (%): 73%
  Population Pyknosed Nuclei (%): 84%
  Population Tubulin-Different-Phenotype (%): 100%
  Total Cell Count: 264
[4]
  Population Apoptotic (%): 97%
  Population Fragmented Nuclei (%): 6%
  Population Healthy Nuclei (%): 3%
  Population Hoechst High Intensity Objects (%): 18%
  Population Mitotic Cells (%): 2%
  Population Normal (%): 81%
  Population Pyknosed Nuclei (%): 89%
  Population Tubulin-Different-Phenotype (%): 75%
  Total Cell Count: 126
[9]
  Population Apoptotic (%): 68%
  Population Fragmented Nuclei (%): 24%
  Population Healthy Nuclei (%): 21%
  Population Hoechst High Intensity Objects (%): 18%
  Population Membrane Permeable-Phenotype (%): 1%
  Population Mitochondria Different-Phenotype (%): 76%
  Population Mitotic Cells (%): 31%
  Population Normal (%): 81%
  Population Pyknosed Nuclei (%): 54%
  Population Tubulin-Different-Phenotype (%): 74%
  Total Cell Count: 297
[10]
  Population Apoptotic (%): 40%
  Population Fragmented Nuclei (%): 14%
  Population Healthy Nuclei (%): 65%
  Population Hoechst High Intensity Objects (%): 4%
  Population Membrane Permeable-Phenotype (%): 6%
  Population Mitochondria Different-Phenotype (%): 25%
  Population Mitotic Cells (%): 59%
  Population Normal (%): 95%
  Population Pyknosed Nuclei (%): 19%
  Population Tubulin-Different-Phenotype (%): 51%
  Total Cell Count: 421
[11]
  Population Apoptotic (%): 91%
  Population Fragmented Nuclei (%): 32%
  Population Healthy Nuclei (%): 1%
  Population Hoechst High Intensity Objects (%): 29%
  Population Membrane Permeable-Phenotype (%): 0%
  Population Mitochondria Different-Phenotype (%): 100%
  Population Mitotic Cells (%): 8%
  Population Normal (%): 70%
  Population Pyknosed Nuclei (%): 66%
  Population Tubulin-Different-Phenotype (%): 33%
  Total Cell Count: 273
[12]
  Population Apoptotic (%): 98%
  Population Fragmented Nuclei (%): 7%
  Population Healthy Nuclei (%): 5%
  Population Hoechst High Intensity Objects (%): 26%
  Population Membrane Permeable-Phenotype (%): 20%
  Population Mitotic Cells (%): 1%
  Population Normal (%): 73%
  Population Pyknosed Nuclei (%): 87%
  Population Tubulin-Different-Phenotype (%): 80%
  Total Cell Count: 131
